The record followed here is ChEMBL document CHEMBL1140712 (J Med Chem, 2008).

Data set [1] in a line: Half life in Sprague-Dawley rat at 5 mg/kg, iv. As to conditions: in vivo. It counts as ADME, organism-based. Further details: dose 5 mg/kg, route intravenous.
The test system of data set [2] is Rattus norvegicus. The experiment in a line: Reduction of food intake in Sprague-Dawley rat at 100 umol/kg, po after 2 hrs relative to control. It is filed as functional. The method in brief:
(§1)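 Male Sprague-Dawley rats, caged singly, kept 2 weeks on a reverse light cycle, freely fed, eight per group. Oral gavage of vehicle or compound 1 h before the dark cycle. Food intake measured 2 h postdose and compared with vehicle control.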

Data set [3] concerns Rattus norvegicus. The experiment in a line: Reduction of food intake in Sprague-Dawley rat at 50 umol/kg, po after 2 hrs relative to control. It counts as functional. The method in brief: as §1
Data set [4] deals with Rattus norvegicus. The experiment in a line: Reduction of body weight in Sprague-Dawley rat at 36 mg/kg, po, bid after 28 days relative to control. Set-up: scale not given: the % may be the effect or the level left. It is filed as functional. The method in brief: (§2)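 Adult male Sprague-Dawley rats (250–400 g), caged separately with free access to food and water. Oral gavage of vehicle or drug for 28 days, with arms of 9, 18 and 36 mg/kg twice daily and 18 mg/kg once daily. Daily food intake and body weight recorded and compared with vehicle control.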

A short description of data set [5]: Cmax in Sprague-Dawley rat at 10 mg/kg, po. It counts as ADME, organism-based. Further details: dose 10 mg/kg, route oral. Particulars: in vivo.
The nature of data set [6]: AUC (0-infinity) in Sprague-Dawley rat at 5 mg/kg, iv. It counts as ADME, organism-based. Further details: time infinity, dose 5 mg/kg, route intravenous. Particulars: plasma.
Data set [7] relates to Rattus norvegicus. As to the kind of experiment: Reduction of body weight in Sprague-Dawley rat at 18 mg/kg, po, qd after 28 days relative to control. It is filed as functional. Set-up: scale not given: the % may be the effect or the level left. In short, it runs like this: as §2
Data set [8] concerns Rattus norvegicus. The experiment in a line: Reduction of food intake in Sprague-Dawley rat at 25 umol/kg, po after 2 hrs relative to control. It counts as functional. In short, it runs like this:
as §1

Data set [9] in a line: Half life in Sprague-Dawley rat at 10 mg/kg, po. It counts as ADME, organism-based. Further details: dose 10 mg/kg, route oral. As to conditions: in vivo.
A short description of data set [10]: Tmax in Sprague-Dawley rat at 10 mg/kg, po. As to conditions: in vivo. It counts as ADME, organism-based. Set-up: dose 10 mg/kg, route oral.
Data set [11] concerns Rattus norvegicus. As to the kind of experiment: Reduction of food intake in Sprague-Dawley rat at 12.5 umol/kg, po after 2 hrs relative to control. It counts as functional. The method in brief: as §1
Data set [12] is described as follows: Volume of distribution at steady state in Sprague-Dawley rat at 5 mg/kg, iv. Set-up: dose 5 mg/kg, route intravenous. It counts as ADME, organism-based. Particulars: in vivo, read-out: Vdss.
The nature of data set [13]: AUC (0-infinity) in Sprague-Dawley rat at 10 mg/kg, po. It counts as ADME, organism-based. Further details: time infinity, dose 10 mg/kg, route oral. Particulars: plasma.
Data set [14] concerns Rattus norvegicus. As to the kind of experiment: Reduction of body weight in Sprague-Dawley rat at 9 mg/kg, po, bid after 28 days relative to control. It is filed as functional. Set-up: scale not given: the % may be the effect or the level left. In short, it runs like this: as §2
The nature of data set [15]: Oral bioavailability in Sprague-Dawley rat at 10 mg/kg. It counts as ADME, organism-based. As to conditions: in vivo.
Data set [16] is filed under the species Rattus norvegicus. As to the kind of experiment: Reduction of food intake in Sprague-Dawley rat after 6 hrs relative to control. It counts as functional. The method in brief: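 Male Sprague-Dawley rats, individually caged after 2 weeks on a reverse light cycle, freely fed, eight per group. Dosed by oral gavage 1 h before the dark cycle. Food intake measured 6 h postdose versus vehicle-treated rats.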

Data set [17] can be described thus: Clearance in Sprague-Dawley rat at 5 mg/kg, iv. It counts as ADME, organism-based. Further details: dose 5 mg/kg, route intravenous. As to conditions: in vivo.
The subject of data set [18] is Rattus norvegicus. The experiment in a line: Reduction of body weight in Sprague-Dawley rat at 18 mg/kg, po, bid after 28 days relative to control. Set-up: scale not given: the % may be the effect or the level left. It counts as functional. In short, it runs like this: as §2
Data set [19] addresses T1, 5-hydroxytryptamine receptor 2C (Homo sapiens, UniProt P28335).
T1 sequence (P28335 whole entry): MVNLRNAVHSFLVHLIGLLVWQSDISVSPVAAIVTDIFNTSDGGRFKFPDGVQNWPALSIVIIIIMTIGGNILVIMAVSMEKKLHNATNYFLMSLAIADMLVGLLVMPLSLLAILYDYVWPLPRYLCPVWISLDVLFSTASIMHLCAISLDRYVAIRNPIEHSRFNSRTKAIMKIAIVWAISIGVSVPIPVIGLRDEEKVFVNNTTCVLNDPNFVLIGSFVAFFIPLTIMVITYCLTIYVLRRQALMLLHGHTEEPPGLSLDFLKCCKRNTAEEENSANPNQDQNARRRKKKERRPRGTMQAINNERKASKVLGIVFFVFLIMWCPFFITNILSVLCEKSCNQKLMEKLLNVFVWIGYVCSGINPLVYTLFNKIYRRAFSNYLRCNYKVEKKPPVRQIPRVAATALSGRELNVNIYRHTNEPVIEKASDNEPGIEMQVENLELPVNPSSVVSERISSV
The experiment in a line: Agonist activity at human 5HT2C receptor expressed in HEK293 cells assessed as intracellular IP3 accumulation. It is filed as functional, cell-based. In short, it runs like this:
(§3)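 Functional agonist assay read out as [3H]phosphoinositol turnover; potency expressed as pEC50.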

Data set [20] concerns the target Serotonin 2 receptors; 5-HT2a & 5-HT2c (Homo sapiens) (UniProt P28223+P28335). As to the kind of experiment: Selectivity ratio of pEC50 for human 5HT2A to pEC50 for human 5HT2C.
The species named for data set [21] is Homo sapiens. The experiment in a line: Selectivity ratio of pEC50 for human 5HT2B to pEC50 for human 5HT2C.
Data set [22] addresses 5-hydroxytryptamine receptor 2B (Homo sapiens, UniProt P41595). The experiment in a line: Agonist activity at human 5HT2B receptor expressed in HEK293 cells assessed as intracellular IP3 accumulation. It counts as functional, cell-based. In short, it runs like this:
as §3

Data set [23] addresses 5-hydroxytryptamine receptor 2A (Homo sapiens, UniProt P28223). As to the kind of experiment: Agonist activity at human 5HT2A receptor expressed in HEK293 cells assessed as intracellular IP3 accumulation. It is filed as functional, cell-based. In short, it runs like this: as §3

Each structure is given as a SMILES string.

Chain of 5-hydroxytryptamine receptor 2B (P41595 whole entry): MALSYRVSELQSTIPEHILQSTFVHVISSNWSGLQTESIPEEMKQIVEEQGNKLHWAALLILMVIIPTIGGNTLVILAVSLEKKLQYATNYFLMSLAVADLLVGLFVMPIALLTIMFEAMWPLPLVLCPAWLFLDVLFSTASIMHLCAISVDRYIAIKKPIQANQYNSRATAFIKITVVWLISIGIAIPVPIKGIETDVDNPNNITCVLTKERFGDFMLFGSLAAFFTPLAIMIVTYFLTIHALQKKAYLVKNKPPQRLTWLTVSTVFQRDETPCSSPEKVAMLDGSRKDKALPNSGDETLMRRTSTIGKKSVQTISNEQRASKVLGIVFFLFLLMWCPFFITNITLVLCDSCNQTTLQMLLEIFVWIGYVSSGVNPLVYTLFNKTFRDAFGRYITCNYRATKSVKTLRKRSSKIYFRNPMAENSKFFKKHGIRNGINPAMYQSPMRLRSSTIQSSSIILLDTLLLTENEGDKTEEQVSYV
Chain of 5-hydroxytryptamine receptor 2A (P28223 whole entry): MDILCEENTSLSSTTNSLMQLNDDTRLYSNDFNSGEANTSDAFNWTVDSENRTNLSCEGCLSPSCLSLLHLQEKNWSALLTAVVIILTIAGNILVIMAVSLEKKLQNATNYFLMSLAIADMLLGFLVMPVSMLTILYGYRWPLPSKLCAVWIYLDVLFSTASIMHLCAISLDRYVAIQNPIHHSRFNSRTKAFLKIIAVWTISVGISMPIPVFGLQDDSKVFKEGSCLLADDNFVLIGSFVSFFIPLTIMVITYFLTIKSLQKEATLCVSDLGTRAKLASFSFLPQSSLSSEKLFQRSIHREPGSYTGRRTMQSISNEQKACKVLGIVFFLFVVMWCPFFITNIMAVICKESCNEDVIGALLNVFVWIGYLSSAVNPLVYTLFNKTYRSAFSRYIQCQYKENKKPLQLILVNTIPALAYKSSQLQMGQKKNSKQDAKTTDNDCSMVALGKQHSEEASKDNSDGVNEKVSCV
Chain of Serotonin 2 receptors; 5-HT2a & 5-HT2c (Homo sapiens) (P28223 whole entry, looked up, one chain of several): as the sequence (P28223 whole entry) above

By half-life is commonly meant how long it takes for the measured level to halve. As usually defined, the inhibition in vivo is the relative decrease from the control value, in per cent. Broadly, the Cmax is the highest concentration seen after dosing. One may read the AUC(0-inf) as total exposure, with the tail of the curve extrapolated. As usually defined, the Tmax is the time at which the peak concentration occurs. In general, bioavailability refers to dose-corrected exposure relative to a reference, in per cent. What is called ED50 is the midpoint of the dose-response relation. The term clearance denotes the volume of plasma or blood freed of the substance per unit of time. As for `C[C@H]1CNCCc2ccc(Cl)cc21` [LORCASERIN], the half-life in data set [1] is 3.1 h; in [9] it was 3.7 h. Further, the inhibition in vivo at 100 µmol/kg in [2] worked out at 82%. This molecule also yielded an inhibition in vivo at 50 µmol/kg in data set [3] of 77%. In addition, the Activity in [4] worked out at 8.5%; in [7], 17.02%; in data set [14] it was 15.75%; in [18] it was 14.03%. In data set [5], the Cmax was found to be 260 ng/mL. For the same molecule, the values for the AUC(0-inf) in data set [6] and in data set [13] were 800 ng·h/mL and 1400 ng·h/mL, respectively. In addition, the inhibition in vivo at 25 µmol/kg in data set [8] came out at 58%. In addition, the Tmax in data set [10] turned out to be 0.5 h. This molecule also showed an inhibition in vivo at 12.5 µmol/kg in [11] of 34%. Also, the Vd in [12] was found to be 18 L/kg. The molecule further returned a bioavailability in data set [15] of 86%. The molecule further gave an ED50 in data set [16] of 18 mg/kg. This molecule had a clearance in data set [17] of 102 mL/min/kg.

The term EC50 denotes the concentration giving half of the maximal effect. Regarding `C[C@H]1CNCCc2ccc(C(F)(F)F)cc21`, the EC50 in data set [19] was 7.94 nM; in data set [22], 501 nM; in [23], 126 nM. Further, the Selectivity ratio in data set [20] was determined as 1.2; in data set [21], 1.8. In addition, the inhibition in vivo at 50 µmol/kg in [3] amounted to 41%. This molecule also returned an inhibition in vivo at 25 µmol/kg in [8] of 22%. In data set [11], this molecule came in with an inhibition in vivo at 12.5 µmol/kg of 14%.

On to `C[C@@H]1CNCCc2ccc(Cl)cc21`, for which, in data set [2], the inhibition in vivo at 100 µmol/kg was found to be 73%. In addition, the inhibition in vivo at 50 µmol/kg in [3] was determined as 41%. Moreover, the inhibition in vivo at 25 µmol/kg in [8] was found to be 26%. For the same molecule, in data set [11], the inhibition in vivo at 12.5 µmol/kg was determined as 7%.
